From ChEMBL document CHEMBL1137958, “2('),3(')-didehydro-2('),3(')-dideoxynucleosides are degraded to furfuryl alcohol under acidic conditions” (Bioorg Med Chem Lett, 2004)

Columns and labels:
[1] = Estimated half-life at 20 degree C in 0.05 M pH 2 NaH2PO4 buffer; format: ADME; details: phosphate buffer
In short: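 About 1 mg of nucleoside was dissolved in 0.05 M NaH2PO4 (pH 2.0) and stirred at ambient temperature for 24 h. Samples taken at 1 and 24 h were analysed by reverse-phase C18 HPLC, eluting with a gradient of 0.05 M triethylammonium bicarbonate to 70% acetonitrile. Half-life was estimated from the HPLC data, and TLC was run at 24 h.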

[2] = system: Vero; assay: Cytotoxicity was determined in Vero cells, relative to RVT; format: functional, cell-based; details: Chlorocebus sabaeus
[3] = Cytotoxicity was determined in PBM cells, relative to RVT; format: functional, cell-based; details: Homo sapiens, PBMC
[4] = system: CCRF-CEM; assay: Cytotoxicity was determined in CEM cells, relative to RVT; format: functional, cell-based; details: Homo sapiens
[5] = The anti-HIV-1 activity was assayed in activated human peripheral blood mononuclear (PBM) cells, relative to RVT; format: functional

Nc1nc(NC2CC2)c2ncn(C3C=CC(CO)O3)c2n1 (centres undefined)
half-life [1]: 41 min

C[C@@H]1C[C@@H]([C@H](O)CC2CC(=O)NC(=O)C2)C(=O)[C@@H](C)C1 [CYCLOHEXIMIDE]
IC50 [2]: 0.53 µM | IC50 [3]: 0.46 µM | IC50 [4]: 0.08 µM

Cc1cn([C@H]2C[C@H](N=[N+]=[N-])[C@@H](CO)O2)c(=O)[nH]c1=O [ZIDOVUDINE]
IC50 [3]: > 100 µM | EC50 [5]: 0.002 µM | EC90 [5]: 0.02 µM

Cc1c[nH]c(=O)[nH]c1=O [THYMINE]
IC50 [2]: > 100 µM | IC50 [3]: > 100 µM | IC50 [4]: > 100 µM

Cc1cn([C@H]2C=C[C@@H](CO)O2)c(=O)[nH]c1=O [STAVUDINE]
half-life [1]: 50000 min

Nc1nc(=O)[nH]cc1F [FLUCYTOSINE]
IC50 [2]: > 100 µM | IC50 [3]: ≥ 100 µM | IC50 [4]: > 100 µM

Nc1nc(O)c2ncn(C3C=CC(CO)O3)c2n1 (centres undefined)
half-life [1]: < 2 min

OCc1ccco1 [FURFURYL ALCOHOL]
IC50 [2]: > 100 µM | IC50 [3]: > 100 µM | EC50 [5]: > 100 µM | EC90 [5]: > 100 µM | IC50 [4]: > 100 µM

Nc1nc(=O)n([C@@H]2C=C[C@H](CO)O2)cc1F [ELVUCITABINE]
IC50 [2]: > 100 µM | half-life [1]: 45 min | IC50 [3]: > 100 µM | EC50 [5]: 0.067 µM | EC90 [5]: 1.9 µM | IC50 [4]: > 100 µM

Nc1nc2[nH]cnc2c(=O)[nH]1 [GUANINE]
IC50 [2]: 54.9 µM | IC50 [3]: > 100 µM | IC50 [4]: 64.3 µM
